# A selection: hits, their analogues and other compounds. The true share with any hit is near 9.8%.
# PMI activator: activators of human phosphomannose isomerase. 190,000 compounds, 0.005% hits. activation factor at 20 µM. AID 1214. purified human PMI, coupled resazurin fluorescence, 20 min; active compounds read high; 1 = vehicle control, 0 substrate-free wells;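 active means activation factor of 2 or more at 20 µM, relative to plate controls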
# PMI act hi M6P: PMI (human) activation, high substrate; P34949; coupled PMI enzyme assay, resazurin fluorescence, 20 min; active compounds read high; 1 = untreated enzyme, 0 = substrate-free blank; activation factor at 20 µM; 190,000 compounds, 0.34% hits; AID 1216;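 active means activation factor of 2 or more at 20 µM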
#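 assay system = human phosphomannose isomerase with PGI, G6PDH, diaphorase coupling enzymes | quantity = 15 ng/mL PMI | incubation = enzyme reaction with compound 20 min at room temperature | medium = HEPES pH 7.4 buffer with MgCl2 and Tween-20 | compound dosing = one concentration, 20 µM, in 1% DMSO | measured by = Diaphorase-driven resazurin-to-resorufin fluorescence, excitation 544, emission 590 nm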
# Rad51 HR inh: Rad51 (human) homologous recombination inhibition. Q06609. hRad51 DNA strand exchange, fluorescence dequenching. inhibition, % at 10 µM. 200,000 compounds, 0.085% hits. AID 1385;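 active means inhibition above 40% at the single screening dose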
# Target sequence (Q06609 whole entry, looked up): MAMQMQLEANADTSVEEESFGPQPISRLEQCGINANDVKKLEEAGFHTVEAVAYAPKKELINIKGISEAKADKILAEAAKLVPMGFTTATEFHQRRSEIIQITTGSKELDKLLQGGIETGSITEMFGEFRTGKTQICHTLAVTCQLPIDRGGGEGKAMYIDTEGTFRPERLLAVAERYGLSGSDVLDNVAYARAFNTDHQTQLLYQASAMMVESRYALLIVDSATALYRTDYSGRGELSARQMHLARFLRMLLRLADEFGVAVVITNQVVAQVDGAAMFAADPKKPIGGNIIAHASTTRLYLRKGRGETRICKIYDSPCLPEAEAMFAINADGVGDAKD
#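 Test system – preformed human Rad51 ssDNA filaments · Reagent – Donor/quencher-labelled 47-bp dsDNA substrate · Incubation – 37 °C 15-min filament assembly, 30-min compound preincubation, 15-min exchange · Signal – FRET fluorescence dequenching, excitation 485 nm, emission 520 nm · Read-out – percent inhibition from fluorescence, normalised to plate control and blank means · Benchmarks – plate control and blank wells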
# Calpain2 inh: blocks pig calpain II enzyme activity; purified calpain II, fluorogenic peptide substrate, 30 min; inhibition, % at 16 µM; 220,000 compounds, 0.37% hits;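 active means inhibition above about 50%, limit read from the data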
# WT yeast gro inh: growth inhibition of WT yeast, mitochondrial fusion screen. AID 1362. 190,000 compounds, 2.1% hits. mitochondrial fusion phenotypic screen, WT strain. inhibition, % at 10 µM; in the data active means inhibition above about 58%; tested in S. cerevisiae
# Lmaj promast: reduces viability of Leishmania major promastigotes; resazurin fluorescence viability; inhibition, % at 10 µM; 200,000 compounds, 9% hits; AID 1063; in the data active means inhibition above about 50%;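 further: promastigotes grown with compound for 44 hours at 28 °C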
# Hits are given with their value; i = inactive; nt = no result shown.
SMILES,PMI activator,PMI act hi M6P,Rad51 HR inh,Calpain2 inh,WT yeast gro inh,Lmaj promast
CCOc1cc(/C=C/C(=O)Nc2ccc(C(=O)NCCN(CC)CC)cc2)ccc1OCC(C)C,i,i,i,i,i,53
OCCNCCSc1ccc(Cl)cc1,i,i,i,i,i,i
COc1cc(CNCCO)cc(Br)c1OCc1ccccc1Cl,i,i,nt,i,79,100
CCOC(=O)N1CCN(C(=O)CSCC(=O)Nc2nc(-c3cccs3)cs2)CC1,i,i,i,i,i,79
Cc1cc2nc3n(c2cc1C)CC1CC(C(=O)NCc2cccc(C(F)(F)F)c2)N(C)C31 (stereo not drawn),nt,nt,i,i,nt,nt
Oc1ccc(C[C@@H]2CNC(=S)N2CCCCC2CCCCC2)cc1,i,i,i,51,91,i
O=C(c1ccccc1Sc1cccc2ccccc12)N1CCOCC1,i,i,i,i,i,i
COc1ccc(Nc2cc(C(=O)N3CCc4ccccc4C3)c3ccccc3n2)c(OC)c1,i,i,i,i,i,56
CC(C)CCNC(=O)CN(C(=O)CCC(=O)Nc1ccccn1)c1ccc(F)c(Cl)c1,i,i,i,i,i,95
C=CCN(c1ccccc1C(=O)O)S(=O)(=O)c1ccc(C)cc1,nt,nt,i,i,i,i
ClC1(Cl)CC1Cn1cnc2ccccc21 (stereo not drawn),i,i,nt,i,i,i
CCCC(=O)Nc1ccccc1-c1nnc(SCC)[nH]c1=O,nt,nt,i,i,nt,nt
O=C(Nc1ccccc1)C1=C[C@@H](c2ccc(Br)cc2)C[C@@H](OCc2ccc(CO)cc2)O1,i,i,i,i,i,56
CC(C)(C)c1ccc(NC(=O)Nc2ccc(F)cc2)cc1,i,i,i,i,i,i
O=C(C(Cc1ccccc1)N1C(=O)c2ccccc2C1=O)N1c2ccccc2CCc2ccccc21 (stereo not drawn),i,i,nt,i,i,57
Cc1occc1C(=O)N/N=C/C1=C(N2CCOCC2)C(=C\c2ccc(Cl)cc2)/CC1,i,i,i,i,i,i
Cc1cccc(S(=O)(=O)c2c(N)n(/N=C/c3ccccc3)c3nc4ccccc4nc23)c1,i,i,i,i,i,i
Cc1ccnc(N2C(=O)c3cccc4c([N+](=O)[O-])ccc(c34)C2=O)c1,i,i,i,i,i,100.5
CN(C(=S)Nc1ccc(SC(F)F)cc1)c1ccc(O)cc1,i,i,i,i,87,i
CCc1c(C)c(C#N)c2nc3ccccc3n2c1NCCN(C)C,i,i,i,i,i,i
O=S(=O)(NCc1ccccc1)c1ccc(Br)c2nsnc12,nt,nt,i,i,nt,nt
COC(=O)c1cc(C(=O)c2ccc(Cl)cc2)n2c(=O)/c(=C\N(C)C)sc12,i,i,i,i,i,i
Cc1ccc(/C(N)=N/OC(=O)c2cc(-c3ccccc3)nc3ccccc23)cc1,i,i,i,i,i,i
OC(COc1ccc(OCc2ccccc2)cc1)CN1CCOCC1 (stereo not drawn),i,i,i,i,i,97
CC(NC(=O)C12CC3CC(CC(C3)C1)C2)C(=O)N/N=C/C1=C(N2CCOCC2)C(=C\c2cccc([N+](=O)[O-])c2)/CC1 (stereo not drawn),i,i,i,i,i,98
SMILES,PMI activator,PMI act hi M6P,Rad51 HR inh,Calpain2 inh,WT yeast gro inh,Lmaj promast
CC1=CC(C)(C)N(C(=O)CCl)c2cc(C)ccc21,i,i,i,i,i,i
CCn1c(SCC(=O)Nc2nc(-c3ccc(C)cc3)cs2)nnc1-c1ccccc1O,i,i,i,i,i,100.3
O=C(c1ccc(S(=O)(=O)Cc2ccccc2F)c([N+](=O)[O-])c1)N1CCCCCC1,i,i,i,i,i,i
CC(OC(=O)CCc1nc2ccccc2[nH]c1=O)c1ccccc1 (stereo not drawn),i,i,i,i,i,i
O=C(OCn1ncc(Cl)c(Cl)c1=O)c1ccc(F)cc1,i,i,i,i,i,98
Cc1cccc2sc(NC(=O)c3cc(S(=O)(=O)N(C)C)ccc3N3CCCC3)nc12,i,i,i,i,i,52
CCc1ccc(-c2cn(C3CCCCC3)c(=S)[nH]2)cc1,i,i,i,i,68,i
N/C(Cc1ccccc1)=N\OC(=O)c1cccc2ccccc12,i,i,i,i,81,97
CC1=CC(C)(C)N(C(=O)c2ccc(F)cc2)c2cc3c(cc21)OCO3,i,i,nt,i,71,i
CCc1ccc(NC(=O)C2CCCN2S(=O)(=O)c2ccc3c(c2)n(C)c(=O)c(=O)n3C)cc1 (stereo not drawn),nt,nt,nt,i,nt,nt
Cc1c(OCc2ccccc2)cccc1OCc1ccccc1,i,i,i,i,65.6,i
CC(CCc1ccccc1)NC(=O)CSc1ccccc1 (stereo not drawn),i,i,i,i,i,52.1
CCN(CC)c1ccc(S(=O)(=O)Nc2cc(Cl)ccc2Cl)cc1NC(=S)NC(=O)C1CCCC1,i,i,i,i,i,56
COc1ccc(-c2cnc(NCc3cc4c(cc3[N+](=O)[O-])OCO4)n2C)cc1,i,i,i,i,i,98
O=C(CNS(=O)(=O)/C=C/c1ccccc1)OC1CCOC1=O (stereo not drawn),i,i,i,i,i,i
O=C(O)CCC(=O)N1CCN(c2ccc(C(=O)c3ccc(F)cc3)cc2)CC1,i,i,i,i,i,i
COc1cc(C(=O)NCCOc2ccc(F)cc2)c(Br)c(OC)c1OC,i,i,i,i,i,i
Cc1ccc(C(=O)O/N=C(\N)c2cccc([N+](=O)[O-])c2)cc1,i,i,nt,i,i,i
COc1ccc(S(=O)(=O)N2CCC(CN3C(=O)c4cccc5cccc(c45)C3=O)CC2)cc1,i,i,i,i,i,98
COc1cc(C2Oc3ccccc3C=C2[N+](=O)[O-])cc(OC)c1OC (stereo not drawn),nt,nt,i,i,nt,nt
CCOc1ccc(-c2[nH]ncc2Oc2ccccc2OCC)c(O)c1,i,i,i,i,64.8,i
CC(NCc1ccc(OCc2ccc(Cl)cc2)cc1)C(O)c1ccccc1 (stereo not drawn),i,i,i,i,i,100
Cc1csc(NC(=O)CSc2nnc(Cc3cccn3C)n2CCc2ccccc2)n1,i,i,i,i,i,51
O=C1CCC(=O)N1c1ccc(NCc2ccccc2Cl)c([N+](=O)[O-])c1,i,i,i,i,i,66.6
Oc1nc(Nc2cccc(Cl)c2)sc1/C=C1\C=Nc2ccccc21,i,i,i,i,79,i
SMILES,PMI activator,PMI act hi M6P,Rad51 HR inh,Calpain2 inh,WT yeast gro inh,Lmaj promast
COc1ccc2nc(C)cc(SCC(=O)N/N=C/c3ccc(O)cc3O)c2c1,i,i,i,i,i,98
CCOC(=O)C1(Cc2cccc(OC)c2)CCN(Cc2cnc(SC)nc2)CC1,i,i,nt,i,i,82
Cc1noc(C(F)(F)F)c1C(=O)NNC(=O)c1ccccc1,nt,nt,i,i,nt,nt
Cc1cccc(N2CCN(C(=O)c3ccc(CS(=O)(=O)c4ccccc4C)o3)CC2C)c1 (stereo not drawn),i,i,i,i,i,59
CC(C)(C)C(=O)OCCNc1nc(-c2ccccc2)nc2ccccc12,i,i,i,i,i,54
CC(NC(=O)c1ccccc1NC(=O)CSc1nnnn1C)c1ccccc1 (stereo not drawn),i,i,i,i,i,i
CC(C)CC(=O)N1CCN(CC2CC=CCC2)CC1 (stereo not drawn),i,i,i,i,i,i
O=C1CCCCC1C(Nc1ccc(Cl)cc1)c1ccccc1 (stereo not drawn),i,i,i,i,i,i
Cc1ccc(Nc2nc(CSc3nnc(-c4ccncc4)n3C)cs2)cc1,i,i,i,i,i,i
O=C(CCOc1ccccc1)Nc1ccc([N+](=O)[O-])cc1,i,i,i,i,i,i

# Screening data as filed in PubChem.
